Published values from different studies.
Protocols differ between the studies behind these lines.

COC(=O)C(NC(=O)c1cn(CCCCCF)c2ccccc12)C(C)(C)C (centres unmarked) — AUC(0-t) (male Sprague-Dawley rat, plasma; subcutaneous, 200 µg/kg): 37.7 ng·h/mL
N=c1c2c(-c3ccccc3)c(-c3ccccc3)n(Cc3ccccc3)c2ncn1[C@H]1CC[C@H](O)CC1 — Cmax (female minipig, plasma; oral, 2.5 mg/kg, single dose): 785 ng/mL
O=C(Nc1ccc2c(c1)B(O)OC2)c1ccc(Oc2ccccc2)cc1 — Papp (PAMPA; 200 µM, 5 h, pH 7.4): 0.82 ×10⁻⁶ cm/s
CN(C)C(=O)Oc1cc(OC(=O)N(C)C)cc(-c2cc3ccc(O)cc3o2)c1 — AUC(0-t) (male rat, plasma; intravenous, 5 mg/kg): 589 ng·h/mL
Cl.Cl.O=C(CCN1CCCCC1)c1ccc(-c2ccc(C(=O)CCN3CCCCC3)cc2)cc1 — AUC(0-t) (Sprague-Dawley rat, plasma; oral, 100 mg/kg): 978 ng·h/mL
CCCCCCCCCCCC(=O)NC(C)(C)C(=O)N1CCC[C@H]1C(=O)NC(C)(C)C(=O)NC(C)(C)C(=O)N1CCC[C@H]1C(=O)NC(C)(C)C(=O)NC(C)(C)C(=O)N1CCC[C@H]1C(=O)N[C@@H](C)C(=O)NC(C)(C)C(=O)NCCC(=O)N[C@@H](C)C(=O)NC(C)(C)C(=O)NC(C)(C)C(=O)NCCC(=O)NC(C)(C)C(=O)NC(C)(C)C(=O)NC(C)(C)C(=O)N[C@@H](C)C(=O)NCCC(=O)O — IC50 (HCT-116; cell growth or viability, MTT; 24 h): 1 µM
CC(C)(C)[C@H](NC(=O)[C@H](CCONC(=N)N)NC(=O)Cc1ccc(CNC(=N)N)cc1)C(=O)N[C@@H](CCONC(=N)N)C(=O)NCc1ccc(C(=N)N)cc1 — AUC(0-t) (male Sprague-Dawley rat, plasma; intravenous, 1 mg/kg): 2090 ng·h/mL
OC[C@@H](O)[C@@H](O)[C@H](O)[C@H](O)CO — Papp A→B (Caco-2): 0.249 ×10⁻⁶ cm/s
O=c1c(O[C@@H]2O[C@H](CO)[C@@H](O)[C@H](O)[C@H]2O)c(-c2ccc(O)cc2)oc2cc(O)cc(O)c12 — IC50 (HCT-116; cell growth or viability, WST-1): 36.6 µM
O=C([O-])C(=O)[O-].[NH-][C@@H]1CCCC[C@H]1[NH-].[Pt+4] (relative stereo) — AUC(0-inf) (rat, plasma; intravenous, 5 mg/kg): 2540 ng·h/mL
CC[C@@H]1CN2CCc3c([nH]c4cccc(OC)c34)[C@H]2C[C@@H]1/C(=C\OC)C(=O)OC — Papp A→B (Caco-2; pH 7.4): 14.2 cm/s
